Laboratory results taken from ChEMBL document CHEMBL4052637, “Discovery and Characterization of R/S-N-3-Cyanophenyl-N'-(6-tert-butoxycarbonylamino-3,4-dihydro-2,2-dimethyl-2H-1-benzopyran-4-yl)urea, a New Histone Deacetylase Class III Inhibitor Exerting Antiproliferative Activity against Cancer Cell Lines” (J Med Chem, 2017).
Calls of active or inactive are those of the source. No cut-off for these calls is given here.

Assays:
[1] = target: T1, NAD-dependent protein deacetylase sirtuin-1 (Homo sapiens) (UniProt Q96EB6); test: Inhibition of SIRT1 in human Hs683 cells assessed as increase of histone H3K56 acetylation at 10 to 25 after 8 to 24 hrs by Western blotting method; format: cell-based
T1 sequence (whole entry): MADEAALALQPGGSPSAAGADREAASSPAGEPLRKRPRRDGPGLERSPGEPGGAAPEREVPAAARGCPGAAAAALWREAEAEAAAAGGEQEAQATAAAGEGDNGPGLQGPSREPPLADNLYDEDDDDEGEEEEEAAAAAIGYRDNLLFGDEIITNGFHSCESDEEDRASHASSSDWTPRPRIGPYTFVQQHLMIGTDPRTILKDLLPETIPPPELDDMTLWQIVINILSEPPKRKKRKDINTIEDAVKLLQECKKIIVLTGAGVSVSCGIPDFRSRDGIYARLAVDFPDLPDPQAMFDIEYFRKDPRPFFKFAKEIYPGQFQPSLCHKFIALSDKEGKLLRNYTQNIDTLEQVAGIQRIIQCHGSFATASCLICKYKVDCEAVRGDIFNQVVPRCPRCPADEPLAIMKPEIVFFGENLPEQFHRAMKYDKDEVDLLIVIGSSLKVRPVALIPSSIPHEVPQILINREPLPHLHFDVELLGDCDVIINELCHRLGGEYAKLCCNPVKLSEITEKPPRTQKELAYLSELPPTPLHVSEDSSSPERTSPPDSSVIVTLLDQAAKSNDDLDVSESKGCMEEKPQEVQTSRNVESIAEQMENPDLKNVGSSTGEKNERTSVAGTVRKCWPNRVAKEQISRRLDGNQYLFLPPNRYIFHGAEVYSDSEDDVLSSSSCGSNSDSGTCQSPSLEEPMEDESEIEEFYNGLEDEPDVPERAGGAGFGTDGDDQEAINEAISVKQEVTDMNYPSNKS
Outline: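 Cells treated with the compound, then histone H3K56 acetylation assessed by Western blot on histone extracts; histone H1 or Coomassie staining as loading control.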

TK-10 = test: Growth inhibition of human TK10 cells after 48 hrs by SRB assay; format: functional; details: TK-10, 48 h
CAKI-1 = test: Growth inhibition of human Caki1 cells after 48 hrs by SRB assay; format: functional; details: CAKI-1, 48 h
SNB-75 = test: Growth inhibition of human SNB75 cells after 48 hrs by SRB assay; format: functional; details: SNB-75, 48 h
[2] = target: T1, NAD-dependent protein deacetylase sirtuin-1 (Homo sapiens); test: Inhibition of SIRT1 in human U373 cells assessed as increase of histone H4 acetylation at 10 to 25 after 8 to 24 hrs by Western blotting method; format: cell-based
U-373MG ATCC [3] = test: Inhibition of 3D tumor-like growth of human U373 cells assessed as decrease in ATP level at 5 to 10 uM treated for 24 hrs measured after 96 hrs by CellTiter-Glo assay; format: functional, cell-based
[4] = target: Histone deacetylase 11 (Homo sapiens) (UniProt Q96DB2); test: Inhibition of N-terminal His-tagged recombinant human HDAC11 expressed in baculovirus infected insect Sf9 cells at 0.1 to 100 uM using Fluor-de-Lys-SIRT1 as substrate after 15 mins by fluorescence assay
UACC-62 = test: Growth inhibition of human UACC62 cells after 48 hrs by SRB assay; format: functional; details: UACC-62, 48 h
[5] = target: T2, NAD-dependent protein deacetylase sirtuin-2 (Homo sapiens) (UniProt Q8IXJ6); test: Inhibition of SIRT2 in human U373 cells assessed as increase of alpha-tubulin acetylation at 2.5 uM after 8 hrs by Western blotting method relative to control; format: cell-based
T2 sequence (whole entry): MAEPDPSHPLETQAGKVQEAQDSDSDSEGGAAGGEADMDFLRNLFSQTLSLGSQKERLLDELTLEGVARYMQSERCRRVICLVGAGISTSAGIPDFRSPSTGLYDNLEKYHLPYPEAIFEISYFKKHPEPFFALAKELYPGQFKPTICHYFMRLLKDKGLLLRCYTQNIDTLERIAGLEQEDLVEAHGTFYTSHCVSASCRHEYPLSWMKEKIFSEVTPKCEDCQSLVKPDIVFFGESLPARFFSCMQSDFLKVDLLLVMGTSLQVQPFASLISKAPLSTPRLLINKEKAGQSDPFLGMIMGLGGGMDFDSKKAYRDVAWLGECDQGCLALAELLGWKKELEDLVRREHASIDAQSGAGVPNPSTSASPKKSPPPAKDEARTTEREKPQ

[6] = target: T1, NAD-dependent protein deacetylase sirtuin-1 (Homo sapiens); test: Inhibition of SIRT1 in human Hs683 cells assessed as increase of histone H4 acetylation at 5 uM after 8 hrs by Western blotting method relative to control; format: cell-based
RPMI-8226 = test: Growth inhibition of human RPMI8226 cells after 48 hrs by SRB assay; format: functional; details: RPMI-8226, 48 h
Hs 683 [7] = test: Potency index, ratio of sirtinol IC50 to test compound IC50 for human Hs683 cells; format: functional
[8] = target: T2, NAD-dependent protein deacetylase sirtuin-2 (Homo sapiens); test: Inhibition of SIRT2 in human U373 cells assessed as increase of alpha-tubulin acetylation at 10 uM after 8 hrs by Western blotting method relative to control; format: cell-based
Hs 683 [9] = test: Cell cycle arrest in human Hs683 cells assessed as accumulation at G1 phase at IC50 after 24 to 48 hrs by propidium iodide staining-based flow cytometry; format: functional
Outline: (§1)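 Cells were exposed to compound at the IC50 for each line from the 72 h MTT assay, or to a reference HDAC inhibitor at 2 μM. Cell cycle distribution was analyzed after 24 and 48 h. Results are mean ± SD of three independent experiments, with p values against control cells.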

SF-268 = test: Growth inhibition of human SF268 cells after 48 hrs by SRB assay; format: functional; details: SF-268, 48 h
[10] = Induction of apoptosis in human U373 cells at 10 uM after 72 hrs by TUNEL method relative to control; format: functional, U-373MG ATCC
U-373MG ATCC [11] = test: Cell cycle arrest in human U373 cells assessed as accumulation at G2/M phase at 2 uM after 24 to 48 hrs by propidium iodide staining-based flow cytometry; format: functional; details: 7.5 uM, in the assay text read “at 7.5 uM” for “at 2 uM”; outline: as §1
BT-549 = test: Growth inhibition of human BT549 cells after 48 hrs by SRB assay; format: functional; details: BT-549, 48 h
[12] = Selectivity index, ratio of IC50 for mouse astrocytes to IC50 for human U373 cells
[13] = Selectivity index, ratio of IC50 for mouse astrocytes to IC50 for human T98G cells
LOX IMVI = test: Growth inhibition of human LOXIMVI cells after 48 hrs by SRB assay; format: functional
SK-MEL-28 = test: Growth inhibition of human SK-MEL-28 cells after 48 hrs by SRB assay; format: functional; details: SK-MEL-28, 48 h
HL-60(TB) = test: Growth inhibition of human HL-60(TB) cells after 48 hrs by SRB assay; format: functional; details: HL-60, 48 h
NCI-H322M = test: Growth inhibition of human NCI-H322M cells after 48 hrs by SRB assay; format: functional
[14] = Selectivity index, ratio of IC50 for mouse astrocytes to IC50 for human Hs683 cells

Chain of Histone deacetylase 11 (Homo sapiens) (Q96DB2 whole entry): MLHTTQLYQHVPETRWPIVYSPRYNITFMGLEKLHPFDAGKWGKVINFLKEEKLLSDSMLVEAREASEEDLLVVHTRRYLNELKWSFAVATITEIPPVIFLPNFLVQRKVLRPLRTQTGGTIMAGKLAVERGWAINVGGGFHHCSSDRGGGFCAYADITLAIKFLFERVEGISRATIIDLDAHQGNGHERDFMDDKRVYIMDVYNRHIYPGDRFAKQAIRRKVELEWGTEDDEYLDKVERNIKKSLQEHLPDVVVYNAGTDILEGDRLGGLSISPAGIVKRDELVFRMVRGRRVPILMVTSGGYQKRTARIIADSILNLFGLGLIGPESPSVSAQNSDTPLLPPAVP

## CC(C)(C)OC(=O)Nc1ccc2c(c1)C(NC(=O)Nc1cccc(C#N)c1)CC(C)(C)O2 (stereo not given)
[1]
  inhibition: Active
TK-10
  GI50: 5.5 µM
CAKI-1
  GI50: 2450 nM
SNB-75
  GI50: 5.89 µM
[2]
  inhibition: Active
U-373MG ATCC [3]
  inhibition: Active
[4]
  inhibition: inactive
UACC-62
  GI50: 1000 nM
[5]
  fold change (FC): 1.4
[6]
  fold change (FC): 8.3
RPMI-8226
  GI50: 1620 nM
Hs 683 [7]
  Ratio IC50: 6
[8]
  fold change (FC): 8.6
Hs 683 [9]
  Activity: Active
SF-268
  GI50: 5.01 µM
[10]
  Activity: <10%
U-373MG ATCC [11]
  Activity: Active
BT-549
  GI50: 3.8 µM
[12]
  Ratio IC50: >10
[13]
  Ratio IC50: >10
LOX IMVI
  GI50: 1620 nM
SK-MEL-28
  GI50: 6.46 µM
HL-60(TB)
  GI50: 2570 nM
NCI-H322M
  GI50: 21.9 µM
[14]
  Ratio IC50: >10
